Tests used:
[1] = molecular target: Death-associated protein kinase 2 (Homo sapiens) (UniProt Q9UIK4); assay: Inhibition of human recombinant DAPK2 at 40 nM in presence of ATP by radiometric assay relative to control
[2] = molecular target: Serine/threonine-protein kinase mTOR (Homo sapiens) (UniProt P42345); assay: Inhibition of human recombinant FRAP at 40 nM in presence of ATP by radiometric assay relative to control
[3] = molecular target: Aurora kinase B (Homo sapiens) (UniProt Q96GD4); assay: Inhibition of human recombinant AurB at 40 nM related to control ULK1
Procedure, shortened: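 Radiometric activity assays in a panel of 327 human recombinant kinases, each run in duplicate at one inhibitor concentration. Activity remaining is expressed as percent of vehicle control, and percent inhibition is calculated as 100% minus percent activity remaining.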

[4] = molecular target: Casein kinase I isoform gamma-1 (Homo sapiens) (UniProt Q9HCP0); assay: Inhibition of human recombinant CK1g1 at 40 nM related to control ULK1
[5] = molecular target: T1, Mitogen-activated protein kinase 13 (Homo sapiens) (UniProt O15264); assay: Inhibition of human recombinant p38delta at 40 nM related to control ULK1
T1 sequence (whole entry): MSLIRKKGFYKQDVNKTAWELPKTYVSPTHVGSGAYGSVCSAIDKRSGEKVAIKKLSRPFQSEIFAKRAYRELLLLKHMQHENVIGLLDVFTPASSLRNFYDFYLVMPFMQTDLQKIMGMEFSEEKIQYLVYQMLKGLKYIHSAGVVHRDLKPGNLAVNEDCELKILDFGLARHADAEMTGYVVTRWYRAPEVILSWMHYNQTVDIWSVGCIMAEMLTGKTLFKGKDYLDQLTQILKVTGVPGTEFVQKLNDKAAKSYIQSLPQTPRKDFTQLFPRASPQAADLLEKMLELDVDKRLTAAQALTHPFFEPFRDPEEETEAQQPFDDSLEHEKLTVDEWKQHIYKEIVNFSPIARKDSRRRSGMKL

[6] = molecular target: Ribosomal protein S6 kinase alpha-2 (Homo sapiens) (UniProt Q15349); assay: Inhibition of human recombinant RSK3 at 40 nM related to control ULK1
[7] = molecular target: T2, Testis-specific serine/threonine-protein kinase 3 (Homo sapiens) (UniProt Q96PN8); assay: Inhibition of human recombinant TSSK3 at 40 nM related to control ULK1
T2 sequence (whole entry): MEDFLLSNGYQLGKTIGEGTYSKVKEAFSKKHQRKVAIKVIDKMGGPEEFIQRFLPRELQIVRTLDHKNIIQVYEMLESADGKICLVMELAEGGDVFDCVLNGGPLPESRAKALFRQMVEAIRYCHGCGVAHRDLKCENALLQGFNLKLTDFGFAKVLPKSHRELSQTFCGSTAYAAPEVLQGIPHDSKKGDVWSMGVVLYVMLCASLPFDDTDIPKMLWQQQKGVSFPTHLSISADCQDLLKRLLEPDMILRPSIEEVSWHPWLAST

[8] = molecular target: T3, Discoidin domain-containing receptor 2 (Homo sapiens) (UniProt Q16832); assay: Inhibition of human recombinant DDR2 at 15 nM in presence of ATP by radiometric assay relative to control
T3 sequence (whole entry): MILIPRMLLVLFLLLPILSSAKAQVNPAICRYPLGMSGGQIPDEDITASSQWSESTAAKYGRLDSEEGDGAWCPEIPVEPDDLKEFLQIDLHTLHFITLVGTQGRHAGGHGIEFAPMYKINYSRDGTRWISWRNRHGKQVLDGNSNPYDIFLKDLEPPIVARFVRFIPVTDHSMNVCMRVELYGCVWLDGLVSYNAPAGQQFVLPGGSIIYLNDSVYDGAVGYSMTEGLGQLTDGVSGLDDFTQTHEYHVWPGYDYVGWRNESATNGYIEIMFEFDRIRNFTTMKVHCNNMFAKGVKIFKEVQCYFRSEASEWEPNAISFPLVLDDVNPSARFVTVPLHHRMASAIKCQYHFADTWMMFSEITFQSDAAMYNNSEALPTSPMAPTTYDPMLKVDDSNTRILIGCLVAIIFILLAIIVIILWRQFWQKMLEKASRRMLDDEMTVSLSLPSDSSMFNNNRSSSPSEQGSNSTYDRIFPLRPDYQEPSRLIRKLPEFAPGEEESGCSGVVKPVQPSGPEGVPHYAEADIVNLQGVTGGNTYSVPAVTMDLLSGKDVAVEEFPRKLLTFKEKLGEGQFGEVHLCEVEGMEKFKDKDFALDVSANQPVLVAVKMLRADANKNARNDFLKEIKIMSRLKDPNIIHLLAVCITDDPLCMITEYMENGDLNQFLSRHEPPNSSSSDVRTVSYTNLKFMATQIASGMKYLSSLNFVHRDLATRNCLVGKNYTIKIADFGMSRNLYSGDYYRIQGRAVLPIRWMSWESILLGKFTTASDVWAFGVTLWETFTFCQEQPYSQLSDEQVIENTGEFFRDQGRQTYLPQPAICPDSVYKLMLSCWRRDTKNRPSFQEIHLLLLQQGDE

[9] = molecular target: Transcription initiation factor TFIID subunit 1-like (Homo sapiens) (UniProt Q8IZX4); assay: Inhibition of human recombinant TAF1L at 15 nM in presence of ATP by radiometric assay relative to control
[10] = molecular target: Serine/threonine-protein kinase 4 (MST1/STK4) (Homo sapiens) (UniProt Q13043); assay: Inhibition of human recombinant MST1 at 15 nM in presence of ATP by radiometric assay relative to control
[11] = molecular target: Calcium/calmodulin-dependent protein kinase type 1 (Homo sapiens) (UniProt Q14012); assay: Inhibition of human recombinant CaMK1a at 500 nM in presence of ATP by radiometric assay relative to control
[12] = molecular target: Receptor tyrosine-protein kinase erbB-2 (Homo sapiens) (UniProt P04626); assay: Inhibition of human recombinant ErbB2 at 500 nM in presence of ATP by radiometric assay relative to control
[13] = molecular target: Tyrosine-protein kinase FRK (Homo sapiens) (UniProt P42685); assay: Inhibition of human recombinant FRK at 500 nM in presence of ATP by radiometric assay relative to control
[14] = molecular target: Mitogen-activated protein kinase kinase kinase 9 (Homo sapiens) (UniProt P80192); assay: Inhibition of human recombinant MLK1 at 500 nM in presence of ATP by radiometric assay relative to control
[15] = molecular target: Serine/threonine-protein kinase WNK3 (Homo sapiens) (UniProt Q9BYP7); assay: Inhibition of human recombinant Wnk3 at 500 nM in presence of ATP by radiometric assay relative to control
[16] = molecular target: Casein kinase I isoform gamma-3 (Homo sapiens) (UniProt Q9Y6M4); assay: Inhibition of human recombinant CK1g3 at 500 nM related to control ULK1
[17] = molecular target: Serine/threonine-protein kinase NIM1 (Homo sapiens) (UniProt Q8IY84); assay: Inhibition of human recombinant NIM1 at 500 nM related to control ULK1
[18] = molecular target: Platelet-derived growth factor receptor beta (Homo sapiens) (UniProt P09619); assay: Inhibition of human recombinant PDGFRb at 500 nM related to control ULK1
Sequence of Platelet-derived growth factor receptor beta (Homo sapiens) (P09619 whole entry): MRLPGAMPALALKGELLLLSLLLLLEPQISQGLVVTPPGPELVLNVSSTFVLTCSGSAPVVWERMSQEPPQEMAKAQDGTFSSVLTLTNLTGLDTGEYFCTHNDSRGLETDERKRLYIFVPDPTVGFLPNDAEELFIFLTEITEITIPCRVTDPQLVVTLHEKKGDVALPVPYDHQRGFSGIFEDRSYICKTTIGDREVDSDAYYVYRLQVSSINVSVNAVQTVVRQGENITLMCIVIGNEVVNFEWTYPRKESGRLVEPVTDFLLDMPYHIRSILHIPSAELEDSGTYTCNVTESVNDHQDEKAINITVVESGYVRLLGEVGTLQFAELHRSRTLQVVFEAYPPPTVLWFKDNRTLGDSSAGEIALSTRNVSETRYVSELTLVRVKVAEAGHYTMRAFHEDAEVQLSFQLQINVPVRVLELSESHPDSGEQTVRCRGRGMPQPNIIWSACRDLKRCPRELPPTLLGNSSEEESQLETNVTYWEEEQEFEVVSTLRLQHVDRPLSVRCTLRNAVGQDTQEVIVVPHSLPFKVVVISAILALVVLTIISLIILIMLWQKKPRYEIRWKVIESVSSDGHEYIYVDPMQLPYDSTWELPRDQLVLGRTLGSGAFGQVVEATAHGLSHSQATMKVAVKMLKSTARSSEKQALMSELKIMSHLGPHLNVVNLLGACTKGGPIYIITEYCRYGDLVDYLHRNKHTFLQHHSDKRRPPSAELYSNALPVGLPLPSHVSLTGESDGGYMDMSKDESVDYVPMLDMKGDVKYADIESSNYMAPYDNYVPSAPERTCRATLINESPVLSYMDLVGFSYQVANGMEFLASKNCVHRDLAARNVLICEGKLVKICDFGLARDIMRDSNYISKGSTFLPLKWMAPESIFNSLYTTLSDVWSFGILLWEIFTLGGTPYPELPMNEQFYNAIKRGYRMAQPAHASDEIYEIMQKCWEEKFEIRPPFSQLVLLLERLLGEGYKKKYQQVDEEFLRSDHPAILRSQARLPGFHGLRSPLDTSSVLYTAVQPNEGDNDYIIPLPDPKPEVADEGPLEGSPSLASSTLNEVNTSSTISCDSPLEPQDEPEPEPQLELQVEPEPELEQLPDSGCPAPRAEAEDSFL

Sequence of Serine/threonine-protein kinase 4 (MST1/STK4) (Homo sapiens) (Q13043 whole entry, looked up): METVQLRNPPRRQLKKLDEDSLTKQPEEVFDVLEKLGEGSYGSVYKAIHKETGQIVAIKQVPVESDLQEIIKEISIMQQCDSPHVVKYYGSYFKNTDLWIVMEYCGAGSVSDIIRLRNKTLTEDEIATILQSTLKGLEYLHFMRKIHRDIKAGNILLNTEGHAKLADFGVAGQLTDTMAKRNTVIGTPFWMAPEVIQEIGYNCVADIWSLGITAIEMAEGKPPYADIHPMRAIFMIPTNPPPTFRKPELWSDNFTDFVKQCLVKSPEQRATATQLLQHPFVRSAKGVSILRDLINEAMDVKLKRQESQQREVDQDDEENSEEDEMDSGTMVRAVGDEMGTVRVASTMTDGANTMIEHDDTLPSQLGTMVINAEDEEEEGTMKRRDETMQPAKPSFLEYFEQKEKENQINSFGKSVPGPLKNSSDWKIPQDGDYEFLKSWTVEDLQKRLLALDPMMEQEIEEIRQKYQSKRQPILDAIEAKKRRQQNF
Sequence of Death-associated protein kinase 2 (Homo sapiens) (Q9UIK4 whole entry, looked up): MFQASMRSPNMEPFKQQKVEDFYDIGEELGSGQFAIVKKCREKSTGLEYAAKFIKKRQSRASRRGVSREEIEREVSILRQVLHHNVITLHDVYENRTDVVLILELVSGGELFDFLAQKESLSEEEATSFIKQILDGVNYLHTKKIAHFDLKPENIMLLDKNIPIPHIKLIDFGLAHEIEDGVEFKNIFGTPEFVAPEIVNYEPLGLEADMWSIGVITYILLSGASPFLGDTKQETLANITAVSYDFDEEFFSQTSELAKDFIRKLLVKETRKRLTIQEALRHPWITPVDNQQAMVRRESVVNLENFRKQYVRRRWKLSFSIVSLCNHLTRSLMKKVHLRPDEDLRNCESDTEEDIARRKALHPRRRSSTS
Sequence of Mitogen-activated protein kinase kinase kinase 9 (Homo sapiens) (P80192 whole entry, looked up): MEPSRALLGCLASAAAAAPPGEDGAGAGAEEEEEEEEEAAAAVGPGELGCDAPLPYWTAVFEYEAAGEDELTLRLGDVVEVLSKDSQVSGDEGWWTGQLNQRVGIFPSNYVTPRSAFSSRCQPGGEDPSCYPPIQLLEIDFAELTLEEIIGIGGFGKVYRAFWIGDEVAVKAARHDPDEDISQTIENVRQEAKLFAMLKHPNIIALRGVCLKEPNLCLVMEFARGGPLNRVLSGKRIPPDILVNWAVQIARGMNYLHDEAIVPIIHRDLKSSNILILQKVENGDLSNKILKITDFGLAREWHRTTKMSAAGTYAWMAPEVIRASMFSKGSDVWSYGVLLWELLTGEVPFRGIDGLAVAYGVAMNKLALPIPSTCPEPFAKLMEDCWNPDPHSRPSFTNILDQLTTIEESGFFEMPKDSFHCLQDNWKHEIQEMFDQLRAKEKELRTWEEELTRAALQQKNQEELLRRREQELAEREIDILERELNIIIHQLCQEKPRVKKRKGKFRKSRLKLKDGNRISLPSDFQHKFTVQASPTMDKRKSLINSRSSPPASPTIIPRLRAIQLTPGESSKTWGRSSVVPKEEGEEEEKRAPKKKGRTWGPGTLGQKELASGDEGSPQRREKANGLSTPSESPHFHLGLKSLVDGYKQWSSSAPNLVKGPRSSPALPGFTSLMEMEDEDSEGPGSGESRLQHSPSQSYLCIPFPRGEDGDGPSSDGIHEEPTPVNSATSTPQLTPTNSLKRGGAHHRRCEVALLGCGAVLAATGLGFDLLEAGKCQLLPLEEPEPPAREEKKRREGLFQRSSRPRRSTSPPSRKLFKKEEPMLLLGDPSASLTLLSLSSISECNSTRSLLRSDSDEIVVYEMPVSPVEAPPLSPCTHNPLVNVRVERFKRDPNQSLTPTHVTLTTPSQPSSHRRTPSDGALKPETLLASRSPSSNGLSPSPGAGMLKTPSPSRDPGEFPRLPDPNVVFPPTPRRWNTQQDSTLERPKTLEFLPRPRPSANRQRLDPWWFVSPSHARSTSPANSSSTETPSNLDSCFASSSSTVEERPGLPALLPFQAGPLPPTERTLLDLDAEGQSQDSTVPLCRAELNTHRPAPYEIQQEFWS
Sequence of Transcription initiation factor TFIID subunit 1-like (Homo sapiens) (Q8IZX4 whole entry): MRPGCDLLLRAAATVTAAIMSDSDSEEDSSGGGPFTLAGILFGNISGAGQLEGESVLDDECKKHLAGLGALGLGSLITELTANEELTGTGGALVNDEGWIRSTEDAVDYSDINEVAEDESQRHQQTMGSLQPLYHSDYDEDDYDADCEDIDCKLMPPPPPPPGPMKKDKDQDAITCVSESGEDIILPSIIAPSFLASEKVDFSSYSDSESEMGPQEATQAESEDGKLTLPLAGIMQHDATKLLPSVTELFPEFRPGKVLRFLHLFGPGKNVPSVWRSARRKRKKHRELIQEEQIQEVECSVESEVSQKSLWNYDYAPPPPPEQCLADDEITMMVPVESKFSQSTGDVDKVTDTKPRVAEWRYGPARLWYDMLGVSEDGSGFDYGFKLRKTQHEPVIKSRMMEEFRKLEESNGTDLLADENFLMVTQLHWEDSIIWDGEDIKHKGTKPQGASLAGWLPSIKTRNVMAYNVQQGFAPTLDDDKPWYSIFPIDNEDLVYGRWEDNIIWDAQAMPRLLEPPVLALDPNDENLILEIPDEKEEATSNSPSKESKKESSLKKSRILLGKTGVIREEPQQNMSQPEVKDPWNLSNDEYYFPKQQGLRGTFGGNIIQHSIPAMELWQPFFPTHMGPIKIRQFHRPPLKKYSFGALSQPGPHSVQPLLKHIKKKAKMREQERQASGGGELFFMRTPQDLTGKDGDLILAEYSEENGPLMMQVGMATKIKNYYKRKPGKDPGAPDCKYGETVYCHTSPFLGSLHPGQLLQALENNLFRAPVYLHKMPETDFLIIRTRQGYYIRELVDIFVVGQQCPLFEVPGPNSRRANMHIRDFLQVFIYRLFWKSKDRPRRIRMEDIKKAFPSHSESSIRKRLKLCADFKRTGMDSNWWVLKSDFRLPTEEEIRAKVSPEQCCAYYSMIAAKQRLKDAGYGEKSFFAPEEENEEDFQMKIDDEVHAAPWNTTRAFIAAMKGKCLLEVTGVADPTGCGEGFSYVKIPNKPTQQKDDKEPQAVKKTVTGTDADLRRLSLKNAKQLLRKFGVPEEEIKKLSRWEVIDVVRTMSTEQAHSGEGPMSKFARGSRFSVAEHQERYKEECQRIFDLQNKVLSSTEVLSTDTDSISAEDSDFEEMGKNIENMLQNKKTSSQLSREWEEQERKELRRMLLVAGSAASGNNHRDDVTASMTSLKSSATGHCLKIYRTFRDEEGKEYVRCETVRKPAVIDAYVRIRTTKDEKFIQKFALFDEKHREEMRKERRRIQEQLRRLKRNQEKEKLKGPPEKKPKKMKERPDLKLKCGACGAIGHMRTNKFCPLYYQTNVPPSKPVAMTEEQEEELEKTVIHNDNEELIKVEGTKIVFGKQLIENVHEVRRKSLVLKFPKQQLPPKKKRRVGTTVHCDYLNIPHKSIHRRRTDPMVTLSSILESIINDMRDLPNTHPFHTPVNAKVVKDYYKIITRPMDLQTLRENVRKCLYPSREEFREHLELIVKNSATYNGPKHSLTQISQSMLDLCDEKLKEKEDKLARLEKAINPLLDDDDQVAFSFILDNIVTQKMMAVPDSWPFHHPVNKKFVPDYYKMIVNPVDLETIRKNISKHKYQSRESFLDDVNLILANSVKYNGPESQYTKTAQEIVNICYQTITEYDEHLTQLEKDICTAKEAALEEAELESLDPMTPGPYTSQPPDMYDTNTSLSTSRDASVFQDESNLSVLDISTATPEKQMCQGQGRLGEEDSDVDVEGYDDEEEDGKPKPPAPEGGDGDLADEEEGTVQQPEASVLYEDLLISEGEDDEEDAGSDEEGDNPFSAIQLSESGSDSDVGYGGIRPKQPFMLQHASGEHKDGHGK

With `O=C(N[C@@H](C1CC1)C(F)(F)F)c1cc(-c2cnn3cc(-c4ccc(F)cc4)cnc23)cs1` the inhibition [1] was 0%, the inhibition [2] was 0% and the fold change (FC) [3] was 0.67. The fold change (FC) [4] was 0, the fold change (FC) [5] was 0.16 and the fold change (FC) [6] was 0. The fold change (FC) [7] was 0.
`CC(C)[C@H](NC(=O)c1cc(-c2cnn3cc(-c4ccc(OCCN5CCCCC5)cc4)cnc23)cs1)C(F)(F)F` showed an inhibition [8] of 0%, an inhibition [9] of 43% and an inhibition [10] of 3%.
Work on `CNC(=O)c1ccccc1Oc1nc(Nc2cc(OC)c(OC)c(OC)c2)ncc1Br` yielded an inhibition [11] of 0%, an inhibition [12] of 0% and an inhibition [13] of 9%. It also gave an inhibition [14] of 87%, an inhibition [15] of 6% and a fold change (FC) [16] of 0. The fold change (FC) [17] was 0 and the fold change (FC) [18] was 0.
